The results in this text go back to ChEMBL document CHEMBL3085696, “Aurora isoform selectivity: design and synthesis of imidazo[4,5-b]pyridine derivatives as highly selective inhibitors of Aurora-A kinase in cells” (J Med Chem, 2013).

Data set [1] addresses Aurora kinase B (Homo sapiens, UniProt Q96GD4). The data set is described as follows: Inhibition of N-terminal Myc tagged aurora-B-mediated histone H3 phosphorylation at S10 in human HeLa cells after 2 hrs. It is filed as cell-based. In a few lines: (§1)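 Cells transfected with Myc-tagged Aurora-A (wild type or T217E, L215R, R220K mutants) and treated with inhibitor concentrations for 2 h. Lysed in LDS buffer; SDS-type PAGE and western blot. Blots probed for P-T288 (Aurora-A autophosphorylation) and phospho-histone H3 S10 (Aurora-B substrate). Blots quantified; IC50 derived; ratio taken as H3 IC50 over T288 IC50.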

Data set [2] concerns the target T1, Aurora kinase A (Homo sapiens, UniProt O14965).
T1 sequence (O14965 whole entry): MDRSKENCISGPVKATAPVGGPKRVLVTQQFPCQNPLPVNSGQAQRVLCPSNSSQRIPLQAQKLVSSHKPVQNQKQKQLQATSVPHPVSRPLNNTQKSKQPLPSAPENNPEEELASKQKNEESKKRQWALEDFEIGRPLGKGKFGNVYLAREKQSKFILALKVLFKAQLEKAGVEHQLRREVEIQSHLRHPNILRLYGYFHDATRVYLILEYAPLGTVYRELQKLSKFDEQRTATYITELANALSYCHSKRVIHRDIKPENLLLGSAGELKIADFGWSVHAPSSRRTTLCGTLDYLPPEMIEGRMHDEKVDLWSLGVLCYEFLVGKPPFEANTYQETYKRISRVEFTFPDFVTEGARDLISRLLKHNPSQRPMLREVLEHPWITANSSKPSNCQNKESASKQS
The data set is described as follows: Inhibition of autophosphorylation of N-terminal Myc tagged aurora-A at T288 in human HeLa cells after 2 hrs. In kind it is cell-based. In short, it runs like this:
as §1

Data set [3] deals with HCT-116. As to the kind of experiment: Antiproliferative activity against human HCT116 cells. In kind it is functional.
In data set [4] the target is Glycogen synthase kinase-3 beta (Homo sapiens) (UniProt P49841). The following applies: 1 uM.
Data set [5] concerns HeLa. As to the kind of experiment: Selectivity ratio of IC50 for aurora-B-mediated histone H3 phosphorylation at S10 in human HeLa cells to IC50 for autophosphorylation of N-terminal Myc tagged aurora-A at T288 in human HeLa cells. In kind it is cell-based. In short, it runs like this:
as §1

Data set [6] deals with T2, Receptor-type tyrosine-protein kinase FLT3 (Homo sapiens, UniProt P36888).
T2 sequence (P36888 whole entry): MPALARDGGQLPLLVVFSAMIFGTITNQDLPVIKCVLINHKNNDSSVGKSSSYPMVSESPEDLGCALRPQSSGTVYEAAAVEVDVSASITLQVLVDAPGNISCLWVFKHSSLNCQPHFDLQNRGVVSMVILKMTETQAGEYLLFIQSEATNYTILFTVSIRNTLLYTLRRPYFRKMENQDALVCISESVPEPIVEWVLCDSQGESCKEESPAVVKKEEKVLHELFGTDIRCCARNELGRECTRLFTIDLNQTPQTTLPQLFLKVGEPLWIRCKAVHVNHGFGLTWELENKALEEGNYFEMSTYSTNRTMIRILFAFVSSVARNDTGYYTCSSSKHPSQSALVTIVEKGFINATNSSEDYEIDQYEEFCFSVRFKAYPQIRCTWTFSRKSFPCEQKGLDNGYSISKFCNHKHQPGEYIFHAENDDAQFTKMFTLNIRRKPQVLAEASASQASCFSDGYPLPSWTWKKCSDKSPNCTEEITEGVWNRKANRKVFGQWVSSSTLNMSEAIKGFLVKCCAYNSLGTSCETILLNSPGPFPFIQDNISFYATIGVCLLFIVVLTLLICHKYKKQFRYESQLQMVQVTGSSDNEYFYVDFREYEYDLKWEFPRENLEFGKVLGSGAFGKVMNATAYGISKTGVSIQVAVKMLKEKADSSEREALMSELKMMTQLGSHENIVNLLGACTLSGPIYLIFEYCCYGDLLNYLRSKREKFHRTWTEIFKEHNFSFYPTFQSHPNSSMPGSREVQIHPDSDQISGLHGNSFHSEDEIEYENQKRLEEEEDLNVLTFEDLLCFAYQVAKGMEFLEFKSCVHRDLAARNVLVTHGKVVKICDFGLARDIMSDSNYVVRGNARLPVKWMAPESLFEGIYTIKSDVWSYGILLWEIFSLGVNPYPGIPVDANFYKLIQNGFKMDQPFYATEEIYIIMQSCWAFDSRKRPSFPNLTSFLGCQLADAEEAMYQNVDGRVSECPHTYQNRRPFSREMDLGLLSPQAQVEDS
As to the kind of experiment: Inhibition of FLT3 (unknown origin) at 1 uM. In short, it runs like this:
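Single-concentration (1 μM) profiling within a 110-kinase selectivity panel; activity expressed as percent inhibition of each kinase.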

The target of data set [7] is T1, Aurora kinase A. As to the kind of experiment: Inhibition of N-terminal HIS-tagged aurora-A (unknown origin) using 5FAM-LRRASLG-CONH2 as substrate after 60 mins. In a few lines:
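Aurora-A (5 nM N-terminal His-tagged) incubated with 1.5 μM 5FAM-LRRASLG-CONH2 peptide and 20 μM ATP in 50 mM Tris pH 7.4, 200 mM NaCl, 5 mM MgCl2, 2 mM DTT, 0.1% Tween 20. Runs 60 min at room temperature; EDTA stop. Microfluidic separation of product from substrate. Duplicate 8-point curves, 0.25 pM–200 μM final, 1–2% DMSO. IC50 from four-parameter logistic fit.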

For data set [8], the target named is T1, Aurora kinase A. As to the kind of experiment: Inhibition of autophosphorylation of N-terminal Myc tagged wild type aurora-A at T288 in human HCT116 cells after 2 hrs. It is filed as cell-based, HCT-116. In a few lines:
(§2)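 Cells transfected with N-terminal Myc-tagged Aurora-A (wild type or T217E, L215R or R220K mutant, made by Quikchange mutagenesis), then exposed to a range of inhibitor concentrations for 2 h. Lysed in LDS sample buffer, sonicated, boiled, run on LDS-PAGE and blotted to nitrocellulose. Probed with anti-P-T288 (Aurora-A autophosphorylation) and anti-P-histone H3 S10 (Aurora-B substrate) antibodies. Blots quantified and IC50 fitted.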

Data set [9] has as its target Aurora kinase A (Homo sapiens, UniProt O14965, L215R). As to the kind of experiment: Inhibition of autophosphorylation of aurora-A L215R mutant at T288 in human HCT116 cells after 2 hrs. It is filed as cell-based, HCT-116. In short, it runs like this: as §2
Data set [10] has as its target Vascular endothelial growth factor receptor 1 (Homo sapiens) (UniProt P17948). As to the kind of experiment: Inhibition of VEGFR1 (unknown origin) at 1 uM. In short, it runs like this: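 110-kinase panel profiling, compounds tested at 1 μM, read as percent inhibition.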
In data set [11] the test system is Mus musculus. As to the kind of experiment: Oral bioavailability in Balb/C mouse at 5 mg/kg. The following applies: in vivo. In kind it is ADME, organism-based. In short, it runs like this: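 Female Balb/C mice given 5 mg/kg po or iv in 10% DMSO/5% Tween 20 in saline. Terminal cardiac-puncture plasma taken at 5, 15, 30 min and 1, 2, 4, 6, 24 h. Methanol precipitation with olomoucine internal standard. Analysis by LC/MS (ESI+ MRM).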

Data set [12] can be described thus: Antiproliferative activity against human MV411 cells. It is filed as functional. The following applies: MV4-11.
In data set [13] the target is Aurora kinase A (Homo sapiens, UniProt O14965, R220K). As to the kind of experiment: Inhibition of autophosphorylation of aurora-A R220K mutant at T288 in human HCT116 cells after 2 hrs. It is filed as cell-based, HCT-116. In a few lines:
as §2

The target of data set [14] is Aurora kinase A (Homo sapiens, UniProt O14965, T217E). The data set is described as follows: Inhibition of autophosphorylation of aurora-A T217E mutant at T288 in human HCT116 cells after 2 hrs. It is filed as cell-based, HCT-116. In a few lines:
as §2

Sequence of Aurora kinase B (Q96GD4 whole entry): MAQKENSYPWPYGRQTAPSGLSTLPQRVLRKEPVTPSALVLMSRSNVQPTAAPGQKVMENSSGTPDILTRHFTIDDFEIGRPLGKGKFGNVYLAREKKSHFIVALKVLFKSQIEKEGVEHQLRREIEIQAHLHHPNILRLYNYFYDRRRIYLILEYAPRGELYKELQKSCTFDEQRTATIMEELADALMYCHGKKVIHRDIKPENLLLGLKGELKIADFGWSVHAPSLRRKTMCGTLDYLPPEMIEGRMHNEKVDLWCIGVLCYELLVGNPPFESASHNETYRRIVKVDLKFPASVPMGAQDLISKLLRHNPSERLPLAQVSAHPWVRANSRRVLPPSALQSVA
Sequence of Aurora kinase A (Homo sapiens, UniProt O14965, T217E) (O14965 whole entry I57V/T217E): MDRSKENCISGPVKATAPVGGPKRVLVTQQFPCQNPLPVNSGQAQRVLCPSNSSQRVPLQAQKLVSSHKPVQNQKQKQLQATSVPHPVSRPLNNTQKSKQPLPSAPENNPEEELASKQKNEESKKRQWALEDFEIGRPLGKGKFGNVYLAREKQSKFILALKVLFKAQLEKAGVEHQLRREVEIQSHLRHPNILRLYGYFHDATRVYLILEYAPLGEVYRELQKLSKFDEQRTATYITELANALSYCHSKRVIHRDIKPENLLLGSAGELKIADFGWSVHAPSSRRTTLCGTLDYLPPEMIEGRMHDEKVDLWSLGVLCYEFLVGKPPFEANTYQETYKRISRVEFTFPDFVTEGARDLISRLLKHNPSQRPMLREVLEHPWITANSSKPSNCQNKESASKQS
Sequence of Glycogen synthase kinase-3 beta (Homo sapiens) (P49841 whole entry, looked up): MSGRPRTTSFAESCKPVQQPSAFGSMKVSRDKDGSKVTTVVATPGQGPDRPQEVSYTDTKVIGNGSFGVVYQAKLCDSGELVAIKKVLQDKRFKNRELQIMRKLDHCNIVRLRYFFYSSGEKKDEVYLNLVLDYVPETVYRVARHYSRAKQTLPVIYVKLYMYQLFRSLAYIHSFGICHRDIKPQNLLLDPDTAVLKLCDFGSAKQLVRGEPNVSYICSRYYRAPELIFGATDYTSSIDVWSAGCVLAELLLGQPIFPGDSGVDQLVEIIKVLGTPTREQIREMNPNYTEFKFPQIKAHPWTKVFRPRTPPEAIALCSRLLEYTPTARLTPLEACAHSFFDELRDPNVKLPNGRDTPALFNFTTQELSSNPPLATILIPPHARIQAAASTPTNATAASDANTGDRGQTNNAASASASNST
Sequence of Vascular endothelial growth factor receptor 1 (Homo sapiens) (P17948 whole entry): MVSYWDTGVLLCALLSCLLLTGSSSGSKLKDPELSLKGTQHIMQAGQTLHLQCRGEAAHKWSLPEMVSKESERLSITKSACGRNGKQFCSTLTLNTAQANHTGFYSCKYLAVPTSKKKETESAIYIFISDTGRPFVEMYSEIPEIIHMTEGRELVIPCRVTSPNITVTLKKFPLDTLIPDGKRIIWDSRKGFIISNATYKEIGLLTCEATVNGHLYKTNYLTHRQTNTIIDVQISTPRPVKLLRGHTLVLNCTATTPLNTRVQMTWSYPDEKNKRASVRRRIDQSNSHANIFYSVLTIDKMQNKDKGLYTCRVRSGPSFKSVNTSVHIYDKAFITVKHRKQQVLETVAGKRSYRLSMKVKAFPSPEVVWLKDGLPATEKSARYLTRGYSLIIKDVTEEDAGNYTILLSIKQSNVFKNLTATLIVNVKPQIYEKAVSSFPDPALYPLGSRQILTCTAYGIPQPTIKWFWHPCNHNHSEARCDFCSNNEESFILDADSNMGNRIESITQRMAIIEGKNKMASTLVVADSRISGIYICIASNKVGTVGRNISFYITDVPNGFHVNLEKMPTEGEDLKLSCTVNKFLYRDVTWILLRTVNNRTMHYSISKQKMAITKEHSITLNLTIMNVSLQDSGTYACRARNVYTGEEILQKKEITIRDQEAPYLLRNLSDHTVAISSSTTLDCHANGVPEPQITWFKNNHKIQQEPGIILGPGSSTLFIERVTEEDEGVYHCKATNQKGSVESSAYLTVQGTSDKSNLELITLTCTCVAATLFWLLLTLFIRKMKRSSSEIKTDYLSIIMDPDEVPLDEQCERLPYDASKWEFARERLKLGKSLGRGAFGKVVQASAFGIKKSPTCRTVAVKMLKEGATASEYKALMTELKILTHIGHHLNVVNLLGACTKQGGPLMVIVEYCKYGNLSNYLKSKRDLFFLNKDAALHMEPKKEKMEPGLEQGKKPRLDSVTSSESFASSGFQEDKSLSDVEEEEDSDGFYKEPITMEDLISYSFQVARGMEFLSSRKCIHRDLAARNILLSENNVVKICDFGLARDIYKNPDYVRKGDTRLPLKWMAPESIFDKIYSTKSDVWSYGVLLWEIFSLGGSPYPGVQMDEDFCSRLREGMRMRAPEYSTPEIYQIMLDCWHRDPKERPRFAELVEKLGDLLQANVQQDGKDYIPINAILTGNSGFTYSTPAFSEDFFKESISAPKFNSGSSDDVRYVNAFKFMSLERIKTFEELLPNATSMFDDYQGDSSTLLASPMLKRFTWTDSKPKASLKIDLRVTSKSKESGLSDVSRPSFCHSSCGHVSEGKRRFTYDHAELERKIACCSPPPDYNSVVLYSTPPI
Sequence of Aurora kinase A (Homo sapiens, UniProt O14965, L215R) (O14965 whole entry I57V/L215R): as the sequence (O14965 whole entry I57V/T217E) above, with L215R, E217T counted along it
Sequence of Aurora kinase A (Homo sapiens, UniProt O14965, R220K) (O14965 whole entry I57V/R220K): as the sequence (O14965 whole entry I57V/T217E) above, with E217T, R220K counted along it

Take `Cc1nn(C)cc1-c1nc2c(Oc3ccc(C(=O)Nc4ccccc4)cc3)c(Cl)cnc2[nH]1`: the IC50 in data set [1] is 76800 nM; in [2] it was 160 nM; in data set [6], 162 nM; in data set [7], 67 nM; in data set [8] it was 29 nM; in data set [9], 27 nM. In addition, the IC50 in [13] was determined as 27 nM; in [14] it was 960 nM. Besides, the GI50 in data set [3] was found to be 2300 nM; in data set [12] it was 299 nM. In addition, the inhibition in data set [4] and in data set [10] was greater than 80% in each case. The Ratio IC50 in [5] was found to be 480. In data set [11], the F is recorded as 100%.

What is called IC50 is the concentration needed to halve the response being measured. A low value points to inhibition by little substance. Usually GI50 stands for the concentration that inhibits growth by half. Broadly, the inhibition is the relative decrease from the control value, in per cent.
